≈ marks a conversion by molar mass, not a printed value. Calls of active or inactive are those of the source. No cut-off for these calls is given here.
Tests used:
Leishmania donovani [1] = experiment: Antileishmanial activity against Leishmania donovani MHOM/IN/80/DD8 promastigote forms harboring luciferase gene at 25 uM after 72 hrs by Steady-Glo reagent based luminescence assay relative to control; format: functional; conditions: MHOM/IN/80/DD8, 72 h, read-out: GI
In short: (§1)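 Exponential-phase Dd8-Luc promastigotes at 1×10^6/mL in M199 with 10% FBS, 24 °C, given 50 and 25 µM for 72 h. Vehicle 0.1% DMSO. Steady-Glo added 1:1, luminescence (RLU) read. IC50 from four-parameter Hill regression, derived only where inhibition exceeded 90%. Means of at least three independent experiments.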

Leishmania donovani [2] = experiment: Antileishmanial activity against Leishmania donovani MHOM/IN/80/DD8 promastigote forms harboring luciferase gene at 50 uM after 72 hrs by Steady-Glo reagent based luminescence assay relative to control; format: functional; conditions: MHOM/IN/80/DD8, 72 h, read-out: GI; in short: as §1
Leishmania donovani [3] = experiment: Antileishmanial activity against Leishmania donovani MHOM/IN/80/DD8 amastigote forms harboring luciferase gene infected in mouse J774 cells at 25 uM after 72 hrs by Steady-Glo reagent based luminescence assay relative to control; format: functional; conditions: MHOM/IN/80/DD8, J774, 72 h, read-out: GI
In short: (§2)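 Stationary-phase luciferase-expressing Dd8 promastigotes infected into J774 macrophages (4×10^4/mL seeded, 24 h, 37 °C, 5% CO2) at 1:8 macrophage:parasite for 24 h. Non-internalised parasites washed off. Compounds added at 50 and 25 µM in RPMI/10% FBS for 72 h. Lysis with Steady-Glo luciferin reagent plus PBS, luminescence read. Inhibition relative to untreated infected controls.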

Leishmania donovani [4] = experiment: Antileishmanial activity against Leishmania donovani MHOM/IN/80/DD8 amastigote forms harboring luciferase gene infected in mouse J774 cells at 50 uM after 72 hrs by Steady-Glo reagent based luminescence assay relative to control; format: functional; conditions: MHOM/IN/80/DD8, J774, 72 h, read-out: GI; in short: as §2
Leishmania donovani [5] = experiment: Antileishmanial activity against Leishmania donovani MHOM/IN/80/DD8 promastigote forms harboring luciferase gene after 72 hrs by Steady-Glo reagent based luminescence assay; format: functional; conditions: MHOM/IN/80/DD8, 72 h; in short: as §1
Leishmania donovani [6] = experiment: Antileishmanial activity against Leishmania donovani MHOM/IN/80/DD8 amastigote forms harboring luciferase gene infected in mouse J774 cells after 72 hrs by Steady-Glo reagent based luminescence assay; format: functional, cell-based; conditions: MHOM/IN/80/DD8, J774, 72 h
[7] = Cytotoxicity against mouse J774 cells assessed as reduction in cell viability after 72 hrs by MTT assay; format: cell-based
In short: (§3)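 Vero and J774 cells seeded at 1×10^5 per well for 24 h, then exposed 72 h to seven two-fold dilutions from 500 to 7.81 μM. MTT solution (5 mg/mL stock) added for 2 h at 37 °C, formazan dissolved in DMSO and read at 540 nm. CC50 derived by the Huber and Koella method.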

[8] = Cytotoxicity against African green monkey Vero cells assessed as reduction in cell viability after 72 hrs by MTT assay; format: cell-based; conditions: chlorocebus sabaeus; in short: as §3
[9] = Selectivity index, ratio of CC50 for mouse J774 cells to IC50 for Leishmania donovani MHOM/IN/80/DD8 amastigote forms infected in mouse J774 cells; format: toxicity, cell-based; conditions: read-out: Ratio CC50/IC50
In short: (§4)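 CC50: Vero or J774 cells (1×10^5/well) exposed 72 h to seven two-fold dilutions, 500–7.81 μM; MTT 2 h at 37 °C, formazan in DMSO read at 540 nm. IC50: luciferase-expressing Dd8 amastigotes in J774 macrophages (1:8), 72 h, luminescence, four-parameter Hill fit. SI = CC50/IC50, IC50 mean of three experiments.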

[10] = Selectivity index, ratio of CC50 for African green monkey Vero cells to IC50 for Leishmania donovani MHOM/IN/80/DD8 amastigote forms infected in mouse J774 cells; format: toxicity, cell-based; conditions: read-out: Ratio CC50/IC50; in short: as §4
Leishmania donovani [11] = experiment: Antileishmanial activity against Leishmania donovani MHOM/IN/80/DD8 promastigote forms harboring luciferase gene after 72 hrs by Steady-Glo reagent based two fold dilution assay; format: functional; conditions: MHOM/IN/80/DD8, 72 h
In short: (§5)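 Promastigotes or J774-resident amastigotes treated 72 h with six two-fold dilutions from 200 µM down to 6.25 µM. Luciferase RLU fitted by four-parameter Hill non-linear regression to derive the […] inhibitory concentration (MIC).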

Leishmania donovani [12] = experiment: Antileishmanial activity against Leishmania donovani MHOM/IN/80/DD8 amastigote forms harboring luciferase gene infected in mouse J774 cells after 72 hrs by Steady-Glo reagent based two fold dilution assay; format: functional; conditions: MHOM/IN/80/DD8, 72 h; in short: as §5
[13] = Cytotoxicity against mouse J774 cells assessed as cell viability […] after 72 hrs by MTT assay relative to control; format: cell-based; conditions: read-out: Activity; in short: as §3
[14] = Cytotoxicity against African green monkey Vero cells assessed as cell viability up to 200 uM after 72 hrs by MTT assay relative to control; format: cell-based; conditions: chlorocebus sabaeus, read-out: Activity
Leishmania donovani [15] = experiment: Antileishmanial activity against Leishmania donovani MHOM/IN/80/DD8 promastigote forms harboring luciferase gene at 9.59 uM up to 72 hrs by MTT assay relative to control; format: functional; conditions: MHOM/IN/80/DD8, 72 h
Leishmania donovani [16] = experiment: Antileishmanial activity against Leishmania donovani MHOM/IN/80/DD8 amastigote forms harboring luciferase gene infected in mouse J774 cells at 7.36 uM up to 72 hrs by Giemsa staining based assay relative to control; format: functional; conditions: MHOM/IN/80/DD8, J774, 72 h
In short: (§6)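 J774 macrophages in chamber slides infected with Dd8 promastigotes (1:10 cell:parasite in methods; 1:8 in legend) for 24 h, then treated 48 and 72 h. Cells methanol-fixed, stained with 20% Giemsa. Amastigotes per 100 macrophages counted against untreated infected controls.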

Leishmania donovani [17] = experiment: Antileishmanial activity against Leishmania donovani MHOM/IN/80/DD8 amastigote forms harboring luciferase gene infected in mouse J774 cells at 50 uM up to 72 hrs by Giemsa staining based assay relative to control; format: functional; conditions: MHOM/IN/80/DD8, J774, 72 h; in short: as §6
Leishmania donovani [18] = experiment: Antileishmanial activity against Leishmania donovani MHOM/IN/80/DD8 promastigote forms harboring luciferase gene at 6.25 to 12.5 uM up to 4 days by Steady-Glo reagent based luminescence assay; format: functional
In short: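 Log-phase luciferase promastigotes at 1.0×10^6 at 24 °C, pH 7.4, given two-fold dilutions from 200 to 6.25 µM. RLU in lysed cultures measured daily for up to 4 days to plot growth curves. Three independent experiments.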

Leishmania donovani [19] = experiment: Antileishmanial activity against Leishmania donovani MHOM/IN/80/DD8 amastigote forms harboring luciferase gene infected in mouse J774 cells at 6.25 to 12.5 uM up to 4 days by Steady-Glo reagent based luminescence assay; format: functional, cell-based
In short: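 Infected J774 macrophages held at 37 °C with two-fold dilutions from 200 to 6.25 µM. Intracellular amastigote growth followed by luciferase activity in lysed macrophages, expressed as RLU, over time. Three independent experiments.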

Leishmania donovani [20] = experiment: Antileishmanial activity against Leishmania donovani MHOM/IN/80/DD8 promastigote forms harboring luciferase gene at 50 uM up to 72 hrs by MTT assay relative to control; format: functional; conditions: MHOM/IN/80/DD8, 72 h
[21] = Stability in pH 1.2 simulated gastric fluid at 5 ug/ml after 120 mins by HPLC method
In short: (§7)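 Incubated in simulated gastric fluid (pH 1.2) or simulated intestinal fluid (pH 6.5); percentage remaining intact determined after 120 min.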

[22] = Stability in pH 6.5 simulated intestinal fluid at 5 ug/ml after 120 mins by HPLC method; in short: as §7
[23] = Metabolic stability in mouse liver S9 fractions at 1 mM after 60 mins in presence of NADPH by HPLC method; format: ADME; conditions: read-out: Stability
[24] = Half life in mouse liver S9 fractions at 1 mM in presence of NADPH by HPLC method; format: ADME, tissue-based
Liver = experiment: Intrinsic clearance in mouse liver S9 fractions assessed per mg protein at 1 mM in presence of NADPH by HPLC method; format: ADME; conditions: s9, 1000 µM
[25] = Metabolic stability in mouse liver S9 fractions assessed as rate constant for metabolism at 1 mM after 60 mins in presence of NADPH by HPLC method; format: ADME, tissue-based
Leishmania donovani [26] = experiment: Antileishmanial activity against Leishmania donovani amastigote forms infected in Balb/c mouse assessed as inhibition of parasitic burden in liver up to 100 mg/kg, ip administered for 5 consecutive days measured on day 7 post last treatment by Giemsa staining based assay relative to control; format: functional
Leishmania donovani [27] = experiment: Antileishmanial activity against Leishmania donovani amastigote forms infected in Balb/c mouse assessed as inhibition of parasitic burden in spleen up to 100 mg/kg, ip administered for 5 consecutive days measured on day 7 post last treatment by Giemsa staining based assay relative to control; format: functional
Leishmania donovani [28] = experiment: Antileishmanial activity against Leishmania donovani amastigote forms infected in Balb/c mouse assessed as inhibition of parasitic burden in spleen at 200 mg/kg, ip administered for 5 consecutive days measured on day 7 post last treatment by Giemsa staining based assay relative to control; format: functional
Leishmania donovani [29] = experiment: Antileishmanial activity against Leishmania donovani amastigote forms infected in Balb/c mouse assessed as inhibition of parasitic burden in liver at 200 mg/kg, ip administered for 5 consecutive days measured on day 7 post last treatment by Giemsa staining based assay relative to control; format: functional

COc1ccc(OC)c(C2C3=C(CC(C)(C)CC3=O)Nc3c2c(-c2c[nH]c4ccccc24)nn3-c2ccc(Cl)c(Cl)c2)c1 (stereo not given)
inhibition of growth at 25 µM (Leishmania donovani [1]): 85.9% | inhibition of growth at 50 µM (Leishmania donovani [2]): 90.6% | inhibition of growth at 25 µM (Leishmania donovani [3]): 91.5% | inhibition of growth at 50 µM (Leishmania donovani [4]): 95.8% | IC50 (Leishmania donovani [5]): 9.59 µM | IC50 (Leishmania donovani [6]): 7.36 µM | CC50 at 72 h [7]: 482 µM | CC50 at 72 h [8]: 498 µM | selectivity ratio [9]: 65.5 | selectivity ratio [10]: 67.6 | MIC (Leishmania donovani [11]): 50 µM (≈ 30.7 µg/mL) | MIC (Leishmania donovani [12]): 50 µM (≈ 30.7 µg/mL) | viability at 72 h [13]: > 95% | viability at 72 h [14]: > 95% | inhibition at 9.59 µM (Leishmania donovani [15]): > 95% | inhibition at 7.36 µM (Leishmania donovani [16]): > 93% | inhibition at 50 µM (Leishmania donovani [17]): > 93% | Activity (Leishmania donovani [18]): Active | Activity (Leishmania donovani [19]): Active | inhibition at 50 µM (Leishmania donovani [20]): > 95% | Stability [21]: 75% | Stability [22]: 58% | remaining at 1 h, 1000 µM [23]: 31% | half-life at 1000 µM [24]: 40 min | CLH (Liver): 34.65 µL/min | k el at 1 h, 1000 µM [25]: 0.000283 s⁻¹ | inhibition (INH) (Leishmania donovani [26]): >50% | inhibition (INH) (Leishmania donovani [27]): >50% | Imax (Leishmania donovani [28]): 68% | Imax (Leishmania donovani [29]): 62%
